Assay results gathered from unrelated publications.
Lines come from different studies, so protocols differ.
Organism: Staphylococcus aureus
Observed: microbial growth

| SMILES | test | system | conditions | MIC |
| --- | --- | --- | --- | --- |
| CC(=O)NC[C@H]1CN(c2ccc(N3CCOCC3)c(F)c2)C(=O)O1 | – | MRSA | – | 1 µg/mL |
| COc1cc2cc(CNCCN3CCN(C)CC3)c(SCc3ccccc3)nc2c(OC)c1OC | broth dilution | – | – | 128 µg/mL |
| N=c1sc(C(=O)c2ccc(Nc3cnccn3)cc2)nn1-c1ccccc1 | broth dilution | ATCC25923 | – | 50 µg/mL |
| CCCCCCC#Cc1cncc(-c2nnc(SCc3cc([N+](=O)[O-])cc([N+](=O)[O-])c3)n2CCOC2OC(CN)C(O)C2O)c1 (stereo not drawn) | broth dilution | MRSA | – | > 64 µg/mL |
| Brc1ccc2nc(SCc3ccccc3)c(CNCCC3CCN(C4CCCC4)CC3)cc2c1 | broth dilution | – | – | 32 µg/mL |
| CC(=O)NC[C@H]1CN(c2ccc(N3CCOCC3)c(F)c2)C(=O)O1 | broth dilution | ATCC29213 | – | 1 µg/mL |
| CC1(C)S[C@@H]2[C@H](NC(=O)[C@H](N)c3ccccc3)C(=O)N2[C@H]1C(=O)O | agar dilution | ATCC43300 | – | > 128 µg/mL |
| CC(=O)NC[C@H]1CN(c2ccc(N3CCOCC3)c(F)c2)C(=O)O1 | broth dilution | USA300 | – | 1 µg/mL |
| O=C(O)c1cn(C2CC2)c2cc(N3CCNCC3)c(F)cc2c1=O | broth dilution | ATCC25923 | 16 h | 6.25 µM |
| CN[C@H](CC(C)C)C(=O)N[C@H]1C(=O)N[C@@H](CC(N)=O)C(=O)N[C@H]2C(=O)N[C@H]3C(=O)N[C@H](C(=O)N[C@H](C(=O)O)c4cc(O)cc(O)c4-c4cc3ccc4O)[C@H](O)c3ccc(c(Cl)c3)Oc3cc2cc(c3O[C@@H]2O[C@H](CO)[C@@H](O)[C@H](O)[C@H]2O[C@H]2C[C@](C)(N)[C@H](O)[C@H](C)O2)Oc2ccc(cc2Cl)[C@H]1O | broth dilution | MRSA | – | 0.67 µM |
| CC[C@H]1OC(=O)[C@H](C)[C@@H](O[C@H]2C[C@@](C)(OC)[C@@H](O)[C@H](C)O2)[C@H](C)[C@@H](O[C@@H]2O[C@H](C)C[C@H](N(C)C)[C@H]2O)[C@](C)(O)C[C@@H](C)C(=O)[C@H](C)[C@@H](O)[C@]1(C)O | broth dilution | USA300 | – | > 64 µg/mL |
| COc1cc2cc(CNCCC3CCN(C4CCCC4)CC3)c(SCc3ccccc3)nc2c(OC)c1OC | broth dilution | – | – | > 128 µg/mL |
| COc1cccc(OC)c1C(=O)N[C@@H]1C(=O)N2[C@@H]1SC(C)(C)[C@@H]2C(=O)O | broth dilution | ATCCBAA44 BAA44 | – | > 64 µg/mL |
| CCN1CCC(CCNCc2cc3cc(-c4ccccc4)ccc3nc2SCc2ccccc2)CC1 | broth dilution | – | – | 4 µg/mL |
| CCCCCCCCCCCC[N+](C)(C)Cc1ccccc1 | – | MRSA USA300 | drug-resistant strain | 8 µM |
| CN[C@H](CC(C)C)C(=O)N[C@H]1C(=O)N[C@@H](CC(N)=O)C(=O)N[C@H]2C(=O)N[C@H]3C(=O)N[C@H](C(=O)N[C@H](C(=O)O)c4cc(O)cc(O)c4-c4cc3ccc4O)[C@H](O)c3ccc(c(Cl)c3)Oc3cc2cc(c3O[C@@H]2O[C@H](CO)[C@@H](O)[C@H](O)[C@H]2O[C@H]2C[C@](C)(N)[C@H](O)[C@H](C)O2)Oc2ccc(cc2Cl)[C@H]1O | broth dilution | USA300 | – | 1 µg/mL |
| CN[C@H](CC(C)C)C(=O)N[C@H]1C(=O)N[C@@H](CC(N)=O)C(=O)N[C@H]2C(=O)N[C@H]3C(=O)N[C@H](C(=O)N[C@H](C(=O)O)c4cc(O)cc(O)c4-c4cc3ccc4O)[C@H](O)c3ccc(c(Cl)c3)Oc3cc2cc(c3O[C@@H]2O[C@H](CO)[C@@H](O)[C@H](O)[C@H]2O[C@H]2C[C@](C)(N)[C@H](O)[C@H](C)O2)Oc2ccc(cc2Cl)[C@H]1O | agar dilution | ATCC25923 | – | 0.5 µg/mL |
| Cc1ccc2[nH]nc(-c3nnc(Nc4ccc(F)cc4Cl)s3)c2c1 | – | ATCC29213 | – | 29.7 µg/mL |
| C[C@H]1COc2c(N3CCN(C)CC3)c(F)cc3c(=O)c(C(=O)O)cn1c23 | – | ATCC29213 MSSA | drug-resistant strain | 0.12 µg/mL |
| CCCCCCC#Cc1cncc(-c2nnc(SCc3cc(C(F)(F)F)cc(C(F)(F)F)c3)n2CCCN)c1 | broth dilution | ATCC29213 | – | 4 µg/mL |

| SMILES | test | system | conditions | MIC |
| --- | --- | --- | --- | --- |
| Cc1ccc2[nH]nc(-c3nnc(Nc4ccc(Cl)cc4)s3)c2c1 | – | ATCC29213 | – | 44.5 µg/mL |
| CCCCCCC#Cc1cncc(-c2nnc(SCc3ccc([N+](=O)[O-])cc3)n2CCCN)c1 | broth dilution | MRSA | – | 8 µg/mL |
| CC[C@H]1OC(=O)[C@H](C)[C@@H](O[C@H]2C[C@@](C)(OC)[C@@H](O)[C@H](C)O2)[C@H](C)[C@@H](O[C@@H]2O[C@H](C)C[C@H](N(C)C)[C@H]2O)[C@](C)(O)C[C@@H](C)/C(=N\OCOCCOC)[C@H](C)[C@@H](O)[C@]1(C)O | agar dilution | ATCC43300 | – | 16 µg/mL |
| Cc1ccc2[nH]nc(-c3nnc(Nc4ccc([N+](=O)[O-])cc4)s3)c2c1 | – | ATCC29213 | – | 37.4 µg/mL |
| CCN1CCC(CCNCc2cc3cc(OC)c(OC)c(OC)c3nc2SCc2ccccc2)CC1 | broth dilution | – | – | 128 µg/mL |
| C=C[C@]1(C)C[C@@H](OC(=O)CS[C@@H]2C[C@H]3CC[C@@H](C2)N3C)[C@]2(C)[C@H](C)CC[C@]3(CCC(=O)[C@H]32)[C@@H](C)[C@@H]1O | agar dilution | ATCC25923 | – | 0.0312 µg/mL |
| CNC(C)C1CCC(N)C(OC2C(N)CC(N)C(OC3OCC(C)(O)C(NC)C3O)C2O)O1 (stereo not drawn) | broth dilution | – | – | 2 µg/mL |
| CCCCCCCCN=c1ccn(CCCCCCCCCCn2ccc(=NCCCCCCCC)cc2)cc1 | – | ATCC33591 MRSA | drug-resistant strain | 1 µM |
| N#CC(C#N)=C1SC(C(=O)c2ccc(Nc3cnccn3)cc2)=NN1c1ccccc1 | broth dilution | ATCC25923 | – | 50 µg/mL |
| CCCCCCC#Cc1cncc(-c2nnc(SCc3cc([N+](=O)[O-])cc([N+](=O)[O-])c3)n2C2CCNCC2)c1 | broth dilution | ATCC29213 | – | 8 µg/mL |
| Cc1ccc2[nH]nc(-c3nnc(Nc4cc(Cl)cc(Br)c4)s3)c2c1 | – | ATCC29213 | – | 204 µg/mL |
| N#CC(C#N)=C1SC(C(=O)c2ccc(Nc3cnccn3)cc2)=NN1c1ccc([N+](=O)[O-])cc1 | broth dilution | ATCC25923 | – | 3.12 µg/mL |
| COc1c(N2C[C@@H]3CCCN[C@@H]3C2)c(F)cc2c(=O)c(C(=O)O)cn(C3CC3)c12 | agar dilution | ATCC29213 | – | 0.5 µg/mL |
| [H]/N=C(\N/C(=N/[H])NCCCCCCNC(=N)NC(=N)Nc1ccc(Cl)cc1)Nc1ccc(Cl)cc1 | – | ATCC33591 MRSA | drug-resistant strain | 1 µM |
| CC(=O)c1ccc2cc(S(=O)(=O)Nc3ccc(Br)cc3)ccc2c1 | broth dilution | ATCC25923 | – | 20000 µg/mL |
| CCCCCCC#Cc1cncc(-c2nnc(SCc3cc([N+](=O)[O-])cc([N+](=O)[O-])c3)n2CCCN)c1 | broth dilution | ATCC29213 | – | 8 µg/mL |
| CC[C@H]1OC(=O)[C@H](C)[C@@H](O[C@H]2C[C@@](C)(OC)[C@@H](O)[C@H](C)O2)[C@H](C)[C@@H](O[C@@H]2O[C@H](C)C[C@H](N(C)C)[C@H]2O)[C@](C)(O)C[C@@H](C)CN(C)[C@H](C)[C@@H](O)[C@]1(C)O | broth dilution | ATCCBAA44 BAA44 | – | > 64 µg/mL |
| Cc1cc(O)cc(Nc2nnc(-c3n[nH]c4ccc(C)cc34)s2)c1 | – | ATCC29213 | – | 87.6 µg/mL |
| O=C(N[C@H](CO)[C@H](O)c1ccc([N+](=O)[O-])cc1)C(Cl)Cl | broth dilution | ATCC25923 | – | 6.25 µg/mL |
